Test results published in ChEMBL document CHEMBL1125754, “Synthesis and antiviral activity of 9-alkoxypurines. 2. 9-(2,3-Dihydroxypropoxy)-, 9-(3,4-dihydroxybutoxy)-, and 9-(1,4-dihydroxybut-2-oxy)purines” (J Med Chem, 1991).

Legend:
[1] = test system: Human alphaherpesvirus 1; assay: Compound was tested for its antiviral activity against HSV-1 (SC16) using plaque reduction assay.; assay type: functional, organism-based
Summary of the method: (§1)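 MRC-5 cell monolayers were infected with about 50 PFU of virus. Compounds were present at various concentrations for the whole incubation; stocks were 10 mg/mL in Me2SO, diluted in culture medium. IC50 is the concentration that cut plaque count to 50% of untreated controls.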

[2] = test system: Human alphaherpesvirus 3; assay: Compound was tested for its antiviral activity against VZV (Ellen) using plaque reduction assay.; assay type: functional, organism-based; summary of the method: as §1
[3] = test system: Human alphaherpesvirus 2; assay: Compound was tested for its antiviral activity against HSV-2 (MS) using plaque reduction assay.; assay type: functional, organism-based; summary of the method: as §1
[4] = test system: Human alphaherpesvirus 3; assay: Compound was tested for its antiviral activity against VZV(Ellen) using plaque reduction assay.
[5] = test system: Human alphaherpesvirus 2; assay: Compound was tested for its antiviral activity against HSV-2(MS) using plaque reduction assay.; assay type: functional, organism-based; summary of the method: as §1

SMILES | IC50 [1] | IC50 [2] | IC50 [3] | IC50 [4] | IC50 [5]
Nc1nc(O)c2ncn(OCCC(O)CO)c2n1 (centres undefined) | > 390 µM | > 390 µM | > 390 µM |  | 
Nc1nc(O)c2ncn(O[C@H](CO)CCO)c2n1 | 36 µM | 8.3 µM | > 390 µM |  | 
Nc1nc(O)c2ncn(O[C@@H](CO)CCO)c2n1 | 390 µM | > 390 µM | > 390 µM |  | 
Nc1nc(O)c2ncn(OC(CO)CCO)c2n1 (centres undefined) | 43 µM | 30 µM | > 390 µM |  | 
Nc1nc2c(ncn2COCCO)c(=O)[nH]1 [ACYCLOVIR] | 4.8 µM |  |  | 15 µM | 1.2 µM

The next lines start with results.

IC50 [1] | IC50 [2] | IC50 [3] | SMILES | IC50 [4] | IC50 [5]
> 415 µM | > 415 µM | > 415 µM | Nc1nc(O)c2ncn(OC[C@H](O)CO)c2n1 |  | 
2.7 µM | 62 µM | 0.46 µM | Nc1nc(O)c2ncn(OC[C@@H](O)CO)c2n1 |  | 
7.9 µM | 154 µM | 2.8 µM | Nc1nc(O)c2ncn(OCC(O)CO)c2n1 (centres undefined) |  | 
